In ChEMBL document CHEMBL3808334, “Synthesis and in vitro evaluation of novel triazine analogues as anticancer agents and their interaction studies with bovine serum albumin” (Eur J Med Chem, 2016):

How the values were obtained:
[1] = Growth inhibition of human Hs 578T cells assessed as cell growth at 10^-8 M incubated for 48 hrs by sulforhodamine B assay; assay type: functional; conditions: read-out: Activity
[2] = Growth inhibition of human BT549 cells incubated for 48 hrs by sulforhodamine B assay; assay type: functional; conditions: BT-549, 48 h
How it was run: (§1)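 Five-dose assay: five concentrations from 10-fold or ½-log serial dilutions. Cells are plated at 5,000–40,000 per well according to doubling time, grown 24 h, then exposed 48 h at 37 °C, 5% CO₂. Fixed with cold 50% TCA (final addition) for 60 min at 4 °C and stained with 0.4% SRB in 1% acetic acid. Bound dye is solubilized in 10 mM Tris base and read at 515 nm. GI₅₀ is where [(Ti−Tz)/(C−Tz)]×100 = 50, with a time-zero plate as Tz.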

SK-MEL-28 = assay: Growth inhibition of human SK-MEL-28 cells incubated for 48 hrs by sulforhodamine B assay; assay type: functional; conditions: SK-MEL-28, 48 h
How it was run: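 Cells were plated at 5,000–40,000 per well according to doubling time and preincubated 24 h at 37 °C in 5% CO2; time-zero plates were then TCA-fixed. Five concentrations (10-fold or ½-log dilutions, DMSO stock) were incubated 48 h. Cells were TCA-fixed, stained with 0.4% SRB and read at 515 nm. GI50 was taken where [(Ti−Tz)/(C−Tz)]×100 = 50.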

[3] = Growth inhibition of human HOP92 cells assessed as cell growth at 10^-8 M incubated for 48 hrs by sulforhodamine B assay; assay type: functional; conditions: HOP-92, 48 h, read-out: Activity
[4] = Growth inhibition of human DU145 cells assessed as cell growth at 10^-8 M incubated for 48 hrs by sulforhodamine B assay; assay type: functional; conditions: DU-145, 48 h, read-out: Activity
How it was run: (§2)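 Cells seeded at 5,000–40,000/well according to doubling time and preincubated 24 h at 37 °C, 5% CO2. Time-zero plates were TCA-fixed. DMSO concentrate was diluted in medium with 50 µg/ml gentamicin to give five concentrations (10-fold or ½ log steps), then exposed 48 h. Cells were TCA-fixed, stained with 0.4% SRB and read at 515 nm. Percent growth was taken against time-zero and control; GI50, TGI and LC50 derived.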

[5] = Growth inhibition of human RPMI8226 cells assessed as cell growth at 10^-7 M incubated for 48 hrs by sulforhodamine B assay; assay type: functional; conditions: RPMI-8226, 48 h, read-out: Activity
ACHN = assay: Growth inhibition of human ACHN cells assessed as cell growth at 10 uM incubated for 48 hrs by sulforhodamine B assay; assay type: functional; conditions: read-out: Activity
How it was run: (§3)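 One-dose screen at 10 µM final. Cells are plated at 5,000–40,000 per well according to doubling time and preincubated 24 h at 37 °C, 5% CO₂. Compound (DMSO stock diluted in medium with 50 µg/ml gentamicin) is then added for 48 h. Growth percent is read by sulforhodamine B staining, absorbance at 515 nm.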

[6] = Growth inhibition of human Caki1 cells incubated for 48 hrs by sulforhodamine B assay; assay type: functional; conditions: CAKI-1, 48 h; for CC50: read-out: pLC50 (the source's name) (converted); how it was run: as §2
[7] = Growth inhibition of human SKOV3 cells assessed as cell growth at 10^-5 M incubated for 48 hrs by sulforhodamine B assay; assay type: functional; conditions: SK-OV-3, 48 h, read-out: Activity
M14 = assay: Growth inhibition of human M14 cells assessed as cell growth at 10^-8 M incubated for 48 hrs by sulforhodamine B assay; assay type: functional; conditions: M14, 48 h, read-out: Activity
MDA-MB-231 = assay: Growth inhibition of human MDA-MB-231 cells assessed as cell growth at 10^-4 M incubated for 48 hrs by sulforhodamine B assay; assay type: functional; conditions: MDA-MB-231, 48 h, read-out: Activity
A549 = assay: Growth inhibition of human A549/ATCC cells assessed as cell growth at 10 uM incubated for 48 hrs by sulforhodamine B assay; assay type: functional; conditions: A549, 48 h, read-out: Activity; how it was run: as §3
[8] = Growth inhibition of human TK10 cells assessed as cell growth at 10^-6 M incubated for 48 hrs by sulforhodamine B assay; assay type: functional; conditions: TK-10, 48 h, read-out: Activity
[9] = Growth inhibition of human PC3 cells assessed as cell growth at 10^-6 M incubated for 48 hrs by sulforhodamine B assay; assay type: functional; conditions: PC-3, 48 h, read-out: Activity
[10] = Growth inhibition of human LOXIMVI cells assessed as cell growth at 10 uM incubated for 48 hrs by sulforhodamine B assay; assay type: functional; conditions: LOX IMVI, read-out: Activity
SN12C [11] = assay: Growth inhibition of human SN12C cells assessed as cell growth at 10^-5 M incubated for 48 hrs by sulforhodamine B assay; assay type: functional; conditions: read-out: Activity
A498 [12] = assay: Growth inhibition of human A498 cells assessed as cell growth at 10^-5 M incubated for 48 hrs by sulforhodamine B assay; assay type: functional; conditions: A498, 48 h, read-out: Activity; how it was run: as §1
MDA-MB-435 = assay: Growth inhibition of human MDA-MB-435 cells assessed as cell growth at 10^-5 M incubated for 48 hrs by sulforhodamine B assay; assay type: functional; conditions: MDA-MB-435, 48 h, read-out: Activity
[13] = Growth inhibition of human MOLT4 cells assessed as cell growth at 10 uM incubated for 48 hrs by sulforhodamine B assay; assay type: functional; conditions: MOLT-4, 48 h, read-out: Activity
HT-29 = assay: Growth inhibition of human HT-29 cells assessed as cell growth at 10^-8 M incubated for 48 hrs by sulforhodamine B assay; assay type: functional; conditions: HT-29, 48 h, read-out: Activity
[14] = Growth inhibition of human renal cancer cells incubated for 48 hrs by sulforhodamine B assay; assay type: functional; conditions: Cancer cell lines; for CC50: read-out: LC50 (the source's name)
Albumin = Albumin (Bos taurus, UniProt P02769); assay: Binding affinity to bovine serum albumin assessed as isoemissive point up to 20 uM by fluorescence spectroscopic analysis relative to control; assay type: ADME; conditions: cattle, isolated protein
Chain of Albumin (P02769 whole entry): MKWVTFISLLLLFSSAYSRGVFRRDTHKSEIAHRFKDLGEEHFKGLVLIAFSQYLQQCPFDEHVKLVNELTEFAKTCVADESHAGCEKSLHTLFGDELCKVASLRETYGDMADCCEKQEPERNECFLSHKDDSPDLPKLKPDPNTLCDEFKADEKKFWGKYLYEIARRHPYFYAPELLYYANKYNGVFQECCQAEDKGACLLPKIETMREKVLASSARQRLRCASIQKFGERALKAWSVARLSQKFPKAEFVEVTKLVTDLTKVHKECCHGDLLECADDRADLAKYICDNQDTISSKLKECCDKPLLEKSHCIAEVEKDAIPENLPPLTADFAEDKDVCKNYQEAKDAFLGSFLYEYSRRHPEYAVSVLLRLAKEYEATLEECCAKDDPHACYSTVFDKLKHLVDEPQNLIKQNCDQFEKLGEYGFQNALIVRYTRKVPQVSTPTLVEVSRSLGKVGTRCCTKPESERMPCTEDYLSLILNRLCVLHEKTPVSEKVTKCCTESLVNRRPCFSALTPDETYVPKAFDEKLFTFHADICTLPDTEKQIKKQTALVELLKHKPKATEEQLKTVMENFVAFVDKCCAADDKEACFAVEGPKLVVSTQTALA
How it was run: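 Fluorescence titration of 10 µM BSA in 0.1 M phosphate buffer pH 7.4 with compound at 0–20 µM, diluted from DMSO stocks. Excitation 280 nm, slit 10 nm, 1 cm quartz cell, 300 K. Changes in the 350 nm Trp emission, new bands near 370–373 nm and isoemissive points are read against BSA alone.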

SN12C [15] = assay: Growth inhibition of human SN12C cells assessed as cell growth at 10 uM incubated for 48 hrs by sulforhodamine B assay; assay type: functional; conditions: read-out: Activity
EKVX = assay: Growth inhibition of human EKVX cells assessed as cell growth at 10^-4 M incubated for 48 hrs by sulforhodamine B assay; assay type: functional; conditions: read-out: Activity; how it was run: as §2
A498 [16] = assay: Growth inhibition of human A498 cells assessed as cell growth at 10^-4 M incubated for 48 hrs by sulforhodamine B assay; assay type: functional; conditions: A498, 48 h, read-out: Activity; how it was run: as §1
[17] = read-out: LC50 (the source's name)
[18] = read-out: pLC50 (the source's name) (converted)

c1ccc(-c2nc(Nc3ccc(-c4nc5ccccc5[nH]4)cc3)nc(N3CCOCC3)n2)cc1
growth at 0.01 µM [1]: 94% | GI50 ([2]; read-out: GI50): 1.98 µM | CC50 [2, 17]: 7.68 µM | TGI ([2]; read-out: TGI): 3.9 µM | GI50 ([2]; read-out: pGI50 (converted)): 2 µM | CC50 [2, 18]: 7.76 µM | TGI ([2]; read-out: pTGI (converted)): 3.89 µM | GI50 (SK-MEL-28; read-out: GI50): 1.56 µM | CC50 (SK-MEL-28; [17]): 6.12 µM | TGI (SK-MEL-28; read-out: TGI): 3.09 µM | GI50 (SK-MEL-28; read-out: pGI50 (converted)): 1.55 µM | CC50 (SK-MEL-28; [18]): 6.17 µM | TGI (SK-MEL-28; read-out: pTGI (converted)): 3.09 µM | growth at 0.01 µM [3]: 93% | growth at 0.01 µM [4]: 99% | growth at 0.1 µM [5]: 97% | growth at 10 µM (ACHN): -58.9% | LC50 [6]: 5.06 µM | GI50 ([6]; read-out: GI50): 1.28 µM | TGI ([6]; read-out: TGI): 2.54 µM | GI50 ([6]; read-out: pGI50 (converted)): 1.29 µM | CC50 [6]: 5.01 µM | TGI ([6]; read-out: pTGI (converted)): 2.57 µM | growth at 10 µM [7]: -62% | growth at 0.01 µM (M14): 102% | growth at 100 µM (MDA-MB-231): -60% | growth at 10 µM (A549): -68.5% | growth at 1 µM [8]: 119% | growth at 1 µM [9]: 92% | growth at 10 µM [10]: -89% | growth at 10 µM (SN12C [11]): -60% | growth at 10 µM (A498 [12]): -76% | growth at 10 µM (MDA-MB-435): -90% | growth at 10 µM [13]: -37.8% | growth at 0.01 µM (HT-29): 105% | GI50 [14]: 1.2 µM | TGI [14]: 2.72 µM | CC50 [14]: 6.27 µM | Activity (Albumin): 357 nm | growth at 10 µM (SN12C [15]): -62.8% | growth at 100 µM (EKVX): -66% | growth at 100 µM (A498 [16]): -100%

Fc1ccc(-c2nc(Nc3ccc(-c4nc5ccccc5[nH]4)cc3)nc(N3CCOCC3)n2)cc1
growth at 0.01 µM [1]: 95% | GI50 ([2]; read-out: GI50): 1.74 µM | TGI ([2]; read-out: TGI): 4.07 µM | GI50 ([2]; read-out: pGI50 (converted)): 1.74 µM | TGI ([2]; read-out: pTGI (converted)): 4.07 µM | GI50 (SK-MEL-28; read-out: GI50): 1.8 µM | CC50 (SK-MEL-28; [17]): > 100 µM | TGI (SK-MEL-28; read-out: TGI): 4.28 µM | GI50 (SK-MEL-28; read-out: pGI50 (converted)): 1.78 µM | CC50 (SK-MEL-28; [18]): > 100 µM | TGI (SK-MEL-28; read-out: pTGI (converted)): 4.27 µM | growth at 0.01 µM [3]: 96% | growth at 0.01 µM [4]: 101% | growth at 0.1 µM [5]: 99% | growth at 10 µM (ACHN): 9% | LC50 [6]: > 100 µM | GI50 ([6]; read-out: GI50): 1.98 µM | TGI ([6]; read-out: TGI): 5.02 µM | GI50 ([6]; read-out: pGI50 (converted)): 2 µM | CC50 [6]: > 100 µM | TGI ([6]; read-out: pTGI (converted)): 5.01 µM | growth at 10 µM [7]: -35% | growth at 0.01 µM (M14): 97% | growth at 100 µM (MDA-MB-231): -33% | growth at 10 µM (A549): 11.2% | growth at 1 µM [8]: 100% | growth at 1 µM [9]: 93% | growth at 10 µM [10]: -75.6% | growth at 10 µM (SN12C [11]): 12% | growth at 10 µM (A498 [12]): -60% | growth at 10 µM (MDA-MB-435): -62% | growth at 10 µM [13]: 1.78% | growth at 0.01 µM (HT-29): 100% | GI50 [14]: 2.03 µM | TGI [14]: 7.36 µM | CC50 [14]: 7.83 µM | Activity (Albumin): 341 nm | growth at 10 µM (SN12C [15]): 40.8% | growth at 100 µM (EKVX): 3% | growth at 100 µM (A498 [16]): -96%
